Data reported in ChEMBL document CHEMBL1125014, “Synthesis and structure-activity relationships of new 9-N-alkyl derivatives of 9(S)-erythromycylamine” (1990).
Converted amounts (≈) assume the structure as drawn.

Assays:
Format in all cases: functional
Haemophilus influenzae [1] = assay: MIC value was measured against haemophilus influenzae.
Procedure, shortened: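 Susceptibility determined by standard agar-dilution method against a panel of bacterial strains.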

Haemophilus influenzae [2] = assay: MIC value was measured against haemophilus influenzae CL
Staphylococcus aureus [3] = assay: Effective dose against mice infected with Staphylococcus aureus after peroral administration (in vivo); conditions: in Mus musculus, po
Streptococcus pneumoniae [4] = assay: Effective dose against mice infected with streptococcus pneumoniae after peroral administration (in vivo); conditions: in Mus musculus, po
Streptococcus pyogenes [5] = assay: Effective dose against mice infected with streptococcus pyogenes after peroral administration (in vivo); conditions: in Mus musculus, po
Streptococcus pneumoniae [6] = assay: MIC value measured against streptococcus pneumoniae Park1
Staphylococcus aureus [7] = assay: MIC value measured against staphylococcus aureus X1
Streptococcus pyogenes [8] = assay: MIC value measured against streptococcus pyogenes C203
[9] = test system: Staphylococcus epidermidis; assay: microbe, parasite or virus in culture

Row | MIC (Haemophilus influenzae [1]) | MIC (Haemophilus influenzae [2]) | MIC (Streptococcus pneumoniae [6]) | MIC (Staphylococcus aureus [7]) | MIC (Streptococcus pyogenes [8]) | MIC [9] | Structure (SMILES) | ED50 (Staphylococcus aureus [3]) | ED50 (Streptococcus pneumoniae [4]) | ED50 (Streptococcus pyogenes [5])
1 | 2 mg/L (≈ 2.49 µM) | 2 mg/L (≈ 2.49 µM) | 0.06 mg/L (≈ 0.0747 µM) | 1 mg/L (≈ 1.25 µM) | 0.06 mg/L (≈ 0.0747 µM) | 0.5 mg/L (≈ 0.623 µM) | CC[C@H]1OC(=O)[C@H](C)[C@@H](OC2CC(C)(OC)C(O)C(C)O2)[C@H](C)[C@@H](OC2OC(C)CC(N(C)C)C2O)[C@](C)(O)C[C@@H](C)[C@H](NC2CCCC2)[C@H](C)[C@@H](O)[C@]1(C)O (some centres undefined) | 46 mg/kg | 4 mg/kg | 4 mg/kg
2 | 1 mg/L (≈ 1.2 µM) | 1 mg/L (≈ 1.2 µM) | 0.015 mg/L (≈ 0.018 µM) | 0.25 mg/L (≈ 0.3 µM) | 0.015 mg/L (≈ 0.018 µM) | 0.25 mg/L (≈ 0.3 µM) | CCCCCCCN[C@@H]1[C@H](C)[C@@H](O)[C@](C)(O)[C@@H](CC)OC(=O)[C@H](C)[C@@H](OC2CC(C)(OC)C(O)C(C)O2)[C@H](C)[C@@H](OC2OC(C)CC(N(C)C)C2O)[C@](C)(O)C[C@H]1C (some centres undefined) | > 50 mg/kg | 33 mg/kg | 31 mg/kg
3 | 2 mg/L (≈ 2.57 µM) | 2 mg/L (≈ 2.57 µM) | 0.12 mg/L (≈ 0.154 µM) | 1 mg/L (≈ 1.29 µM) | 0.25 mg/L (≈ 0.322 µM) | 0.5 mg/L (≈ 0.643 µM) | CC[C@H]1OC(=O)[C@H](C)[C@@H](OC2CC(C)(OC)C(O)C(C)O2)[C@H](C)[C@@H](OC2OC(C)CC(N(C)C)C2O)[C@](C)(O)C[C@@H](C)[C@H](NC(C)C)[C@H](C)[C@@H](O)[C@]1(C)O (some centres undefined) | 32 mg/kg | 13 mg/kg | 13 mg/kg
4 | 1 mg/L (≈ 1.26 µM) | 1 mg/L (≈ 1.26 µM) | 0.015 mg/L (≈ 0.019 µM) | 0.25 mg/L (≈ 0.316 µM) | 0.06 mg/L (≈ 0.0758 µM) | 0.25 mg/L (≈ 0.316 µM) | CCCCN[C@@H]1[C@H](C)[C@@H](O)[C@](C)(O)[C@@H](CC)OC(=O)[C@H](C)[C@@H](OC2CC(C)(OC)C(O)C(C)O2)[C@H](C)[C@@H](OC2OC(C)CC(N(C)C)C2O)[C@](C)(O)C[C@H]1C (some centres undefined) | 15 mg/kg | 13 mg/kg | 13 mg/kg
5 |  |  |  | 1 mg/L (≈ 1.16 µM) | 0.06 mg/L (≈ 0.0698 µM) | 0.5 mg/L (≈ 0.582 µM) | CC[C@H]1OC(=O)[C@H](C)[C@@H](OC2CC(C)(OC)C(O)C(C)O2)[C@H](C)[C@@H](OC2OC(C)CC(N(C)C)C2O)[C@](C)(O)C[C@@H](C)[C@H](NCC2CCCCCCC2)[C@H](C)[C@@H](O)[C@]1(C)O (some centres undefined) |  |  | 
6 | 32 mg/L (≈ 38.5 µM) | 32 mg/L (≈ 38.5 µM) | 0.12 mg/L (≈ 0.144 µM) | 16 mg/L (≈ 19.3 µM) | 1 mg/L (≈ 1.2 µM) | 8 mg/L (≈ 9.63 µM) | CC[C@H]1OC(=O)[C@H](C)[C@@H](OC2CC(C)(OC)C(O)C(C)O2)[C@H](C)[C@@H](OC2OC(C)CC(N(C)C)C2O)[C@](C)(O)C[C@@H](C)[C@H](N(C)C2CCCCC2)[C@H](C)[C@@H](O)[C@]1(C)O (some centres undefined) | > 50 mg/kg | > 50 mg/kg | > 50 mg/kg
7 | 1 mg/L (≈ 1.22 µM) | 1 mg/L (≈ 1.22 µM) | 0.015 mg/L (≈ 0.0183 µM) | 1 mg/L (≈ 1.22 µM) | 0.03 mg/L (≈ 0.0365 µM) | 1 mg/L (≈ 1.22 µM) | CC[C@H]1OC(=O)[C@H](C)[C@@H](OC2CC(C)(OC)C(O)C(C)O2)[C@H](C)[C@@H](OC2OC(C)CC(N(C)C)C2O)[C@](C)(O)C[C@@H](C)[C@H](NCC(C)(C)CO)[C@H](C)[C@@H](O)[C@]1(C)O (some centres undefined) | > 50 mg/kg | 46 mg/kg | 20 mg/kg
8 | 1 mg/L (≈ 1.24 µM) | 1 mg/L (≈ 1.24 µM) | 0.015 mg/L (≈ 0.0186 µM) | 0.5 mg/L (≈ 0.621 µM) | 0.06 mg/L (≈ 0.0745 µM) | 0.5 mg/L (≈ 0.621 µM) | CCCCCN[C@@H]1[C@H](C)[C@@H](O)[C@](C)(O)[C@@H](CC)OC(=O)[C@H](C)[C@@H](OC2CC(C)(OC)C(O)C(C)O2)[C@H](C)[C@@H](OC2OC(C)CC(N(C)C)C2O)[C@](C)(O)C[C@H]1C (some centres undefined) | 25 mg/kg | 14 mg/kg | 9 mg/kg
9 | 1 mg/L (≈ 1.1 µM) | 1 mg/L (≈ 1.1 µM) |  | 0.5 mg/L (≈ 0.552 µM) | 0.015 mg/L (≈ 0.0166 µM) | 0.25 mg/L (≈ 0.276 µM) | CC[C@H]1OC(=O)[C@H](C)[C@@H](OC2CC(C)(OC)C(O)C(C)O2)[C@H](C)[C@@H](OC2OC(C)CC(N(C)C)C2O)[C@](C)(O)C[C@@H](C)[C@H](NCCC(C)CCCC(C)(C)OC)[C@H](C)[C@@H](O)[C@]1(C)O (some centres undefined) | > 46 mg/kg | 24 mg/kg | 25 mg/kg
10 | 2 mg/L (≈ 2.25 µM) | 2 mg/L (≈ 2.25 µM) |  | 2 mg/L (≈ 2.25 µM) | 1 mg/L (≈ 1.13 µM) | 1 mg/L (≈ 1.13 µM) | C=CCCCCCCCCCN[C@@H]1[C@H](C)[C@@H](O)[C@](C)(O)[C@@H](CC)OC(=O)[C@H](C)[C@@H](OC2CC(C)(OC)C(O)C(C)O2)[C@H](C)[C@@H](OC2OC(C)CC(N(C)C)C2O)[C@](C)(O)C[C@H]1C (some centres undefined) |  |  | 
11 |  |  | 0.06 mg/L (≈ 0.0664 µM) | 4 mg/L (≈ 4.43 µM) | 0.5 mg/L (≈ 0.554 µM) | 4 mg/L (≈ 4.43 µM) | CCCCCCCCCCCCN[C@@H]1[C@H](C)[C@@H](O)[C@](C)(O)[C@@H](CC)OC(=O)[C@H](C)[C@@H](OC2CC(C)(OC)C(O)C(C)O2)[C@H](C)[C@@H](OC2OC(C)CC(N(C)C)C2O)[C@](C)(O)C[C@H]1C (some centres undefined) | > 45 mg/kg | > 50 mg/kg | > 50 mg/kg
12 | 0.5 mg/L (≈ 0.668 µM) | 0.5 mg/L (≈ 0.668 µM) |  | 1 mg/L (≈ 1.34 µM) | 0.06 mg/L (≈ 0.0801 µM) | 0.25 mg/L (≈ 0.334 µM) | CC[C@H]1OC(=O)[C@H](C)[C@@H](OC2CC(C)(OC)C(O)C(C)O2)[C@H](C)[C@@H](OC2OC(C)CC(N(C)C)C2O)[C@](C)(O)C[C@@H](C)[C@H](NC)[C@H](C)[C@@H](O)[C@]1(C)O (some centres undefined) | 44 mg/kg | 35 mg/kg | 21 mg/kg
13 | 32 mg/L (≈ 40.5 µM) | 32 mg/L (≈ 40.5 µM) | 0.5 mg/L (≈ 0.632 µM) | 8 mg/L (≈ 10.1 µM) | 0.5 mg/L (≈ 0.632 µM) | 8 mg/L (≈ 10.1 µM) | CC[C@H]1OC(=O)[C@H](C)[C@@H](OC2CC(C)(OC)C(O)C(C)O2)[C@H](C)[C@@H](OC2OC(C)CC(N(C)C)C2O)[C@](C)(O)C[C@@H](C)[C@H](N(C)C(C)C)[C@H](C)[C@@H](O)[C@]1(C)O (some centres undefined) |  |  | 
14 | 2 mg/L (≈ 2.62 µM) | 2 mg/L (≈ 2.62 µM) |  | 4 mg/L (≈ 5.24 µM) | 0.25 mg/L (≈ 0.328 µM) | 2 mg/L (≈ 2.62 µM) | CC[C@H]1OC(=O)[C@H](C)[C@@H](OC2CC(C)(OC)C(O)C(C)O2)[C@H](C)[C@@H](OC2OC(C)CC(N(C)C)C2O)[C@](C)(O)C[C@@H](C)[C@H](N(C)C)[C@H](C)[C@@H](O)[C@]1(C)O (some centres undefined) | > 44 mg/kg | 44 mg/kg | 22 mg/kg
15 | 1 mg/L (≈ 1.31 µM) | 1 mg/L (≈ 1.31 µM) | 0.03 mg/L (≈ 0.0393 µM) | 1 mg/L (≈ 1.31 µM) | 0.12 mg/L (≈ 0.157 µM) | 1 mg/L (≈ 1.31 µM) | CCN[C@@H]1[C@H](C)[C@@H](O)[C@](C)(O)[C@@H](CC)OC(=O)[C@H](C)[C@@H](OC2CC(C)(OC)C(O)C(C)O2)[C@H](C)[C@@H](OC2OC(C)CC(N(C)C)C2O)[C@](C)(O)C[C@H]1C (some centres undefined) | 23 mg/kg | 13 mg/kg | 13 mg/kg
16 |  | 4 mg/L (≈ 5.57 µM) |  | 0.25 mg/L (≈ 0.348 µM) | 0.03 mg/L (≈ 0.0418 µM) | 0.25 mg/L (≈ 0.348 µM) | CC[C@H]1OC(=O)[C@H](C)[C@@H](OC2CC(C)(OC)C(O)C(C)O2)[C@H](C)[C@@H](OC2OC(C)CC(N(C)C)C2O)[C@](C)(O)C[C@@H](C)C(=O)[C@H](C)[C@@H](O)[C@H]1C (some centres undefined) |  |  | 
17 | 2 mg/L (≈ 2.49 µM) | 2 mg/L (≈ 2.49 µM) |  | 1 mg/L (≈ 1.25 µM) | 1 mg/L (≈ 1.25 µM) | 1 mg/L (≈ 1.25 µM) | CC[C@H]1OC(=O)[C@H](C)[C@@H](OC2CC(C)(OC)C(O)C(C)O2)[C@H](C)[C@@H](OC2OC(C)CC(N(C)C)C2O)[C@](C)(O)C[C@@H](C)[C@H](NCCCC#N)[C@H](C)[C@@H](O)[C@]1(C)O (some centres undefined) | 36 mg/kg | 29 mg/kg | 21 mg/kg
